# MC4R barr agon: human MC4R agonism via beta-arrestin. U2OS MC4R beta-arrestin complementation, luminescence; percent of melanotan II response, DMSO zero. AID 540308. activation, % at 8.9 µM. hit rate 0.98% among 360,000;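 active = activation above a per-plate cutoff, the mean activation of sample wells on that plate plus 3 SD, cut at about 8% in these data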
# Target sequence (P32245 whole entry, looked up): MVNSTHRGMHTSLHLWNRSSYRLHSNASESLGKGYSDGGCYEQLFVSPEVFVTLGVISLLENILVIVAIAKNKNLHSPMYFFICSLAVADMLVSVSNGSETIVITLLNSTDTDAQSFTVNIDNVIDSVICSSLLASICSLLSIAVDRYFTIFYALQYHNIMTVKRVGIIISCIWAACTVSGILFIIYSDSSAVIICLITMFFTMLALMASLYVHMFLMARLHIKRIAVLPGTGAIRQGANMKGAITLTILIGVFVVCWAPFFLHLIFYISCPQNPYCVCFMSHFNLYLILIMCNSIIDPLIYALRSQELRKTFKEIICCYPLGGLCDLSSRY
# NTR1 agonist: NTR1 (human) agonism; P30989; NTR1-U2OS beta-arrestin-GFP spot imaging, agonist mode; activation, % at 20 µM; hit rate 0.17% among 330,000;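 active = activation at or above 40% of the spot to cytoplasm intensity ratio, with at least 20 cells analyzed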
# Tb MetRS inh: Trypanosoma brucei MetRS inhibition | inhibition, % at 11.9 µM | purified T. brucei MetRS, ATP depletion, Kinase-Glo luminescence | hit rate 0.4% among 360,000;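 active = inhibition above a per-plate cutoff of the control wells' mean inhibition plus 3 SD, cut at about 5.5% in these data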
#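 System: purified T. brucei MetRS enzyme / Detection: Kinase-Glo luciferase luminescence reporting remaining unconsumed ATP / Medium: HEPES buffer with MgCl2, KCl, DTT, spermine, BSA, pyrophosphatase / Replication: singlicate, one well per compound / Evaluation: percent inhibition relative to median high and low control wells / Schedule: 2 h aminoacylation at 25 °C after 15 min preincubation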
# aDG glyco up: alpha-DG glycosylation activation; Pro5-aDG cells, alpha-DG glycosylation AlphaScreen (IIH6); 0% Pro5, 100% B10-LARGE cell signal; activation, % at 10 µM; AID 624168; hit rate 0.22% among 360,000;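 active = activation of at least 8% versus controls, or a plate z-score of at least 8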;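 also: Pro5 are CHO cells carrying HIG-tagged alpha-DG that lacks glycosylation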
# MC4R antagonist: human MC4R antagonism in cAMP assay | inhibition, % at 6.5 µM | MC4R-expressing cells, MTII-stimulated cAMP, LANCE TR-FRET | P32245 | hit rate 0.48% among 360,000;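 active = inhibition above its plate's cutoff, the mean of tested wells on that plate plus 3 SD, cut at about 29% in these data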
#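 Material: human MC4R-expressing U2OS cells. Probe or stimulus: Melanotan II challenge. Dosing: 6.5 µM single dose. Times: 30-min compound, 1-h challenge, 1-h detection, room temperature. Technique: TR-FRET with Eu-cAMP and labeled anti-cAMP, 671 nm. Replication: singlicate.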
# H9c2 TAG inh: inhibitors of triacylglycerol accumulation | H9c2 cells, Nile Red lipid (TAG) fluorescence; cells loaded with 200 µM oleic acid | AID 651582 | inhibition, % at 12.5 µM | hit rate 0.66% among 230,000;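 active = pattern-corrected inhibition of lipid staining of at least 50% with the nuclear-stain viability signal not falling by more than 50%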
# cAMP nonselect: U2OS forskolin cAMP inhibition counter-screen | AID 602193 | inhibition, % at 6.5 µM | hit rate 26% among 1,600 | parental U2OS, LANCE TR-FRET | shares compounds with MC4R antagonist;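 active = mean inhibition over triplicates above the low-control well mean plus 3 SD, set per campaign, cut at about 13% in these data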;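 also: signal is single emission at 671 nm which falls as cellular cAMP rises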
# MC4R cAMP antag: human MC4R cAMP antagonism confirmation. shares compounds with MC4R antagonist. MC4R-expressing cells, MTII-stimulated cAMP, TR-FRET. inhibition, % at 6.5 µM. hit rate 27% among 1,600. AID 602195; in the data active = inhibition above about 29%
# Hits are given with their value; - = inactive; . = not tested or not shown. An excerpt weighted towards active compounds, which were near 2.4% of everything screened.
SMILES,MC4R barr agon,NTR1 agonist,Tb MetRS inh,aDG glyco up,MC4R antagonist,H9c2 TAG inh,cAMP nonselect,MC4R cAMP antag
CC1CCN(c2nc(Cl)nc(Nc3ccc([N+](=O)[O-])cc3)n2)CC1,-,-,-,-,32,.,-,36
CCCCSc1nnc(-c2c[nH]c3ccccc23)n1C,-,-,-,-,-,-,.,.
O=C(NCC1CCCCC1)c1csc([C@@H]2O[C@H](CO)[C@H](O)[C@H](O)[C@H]2O)n1,-,.,-,-,-,-,.,.
C(=N\Nc1nc2ccccc2[nH]1)/c1ccc2ncccc2c1,-,-,-,-,-,-,.,.
C=CCn1c(C)cc(/C([O-])=C(/C(=S)Nc2ccc(OC(F)F)cc2)[n+]2ccc(N(C)C)cc2)c1C,-,-,-,-,29,-,-,-
O=[N+]([O-])c1ccc(Sc2cccc[n+]2[O-])c2nonc12,-,.,-,-,48,102,42,60
CCOC(=O)/C(=N\Nc1ccccc1Cl)N1CCN(c2ccccc2OC)CC1,-,-,-,-,29.3,-,-,-
O=C(NCc1ccc2c(c1)OCO2)c1ccc(N2CCCCCC2)c([N+](=O)[O-])c1,-,-,-,-,-,-,.,.
N/C(CC(=O)Nc1ccc(F)c(Cl)c1)=N\OC(=O)c1cccs1,-,-,-,-,35.6,-,-,-
O=C(NCc1nc2ccccc2[nH]1)c1ccc(S(=O)(=O)N2CCCC2)cc1,-,-,-,-,-,-,.,.
O=C(COC(=O)[C@H](Cc1ccccc1)NC(=O)c1ccco1)NC(c1ccccc1)c1ccccc1,-,-,-,-,32,-,20,36
O=C(NCc1ccncc1)c1cc(C(=O)C2CCCCC2)c[nH]1,-,-,-,-,30.3,-,-,-
CCOC(=O)C1CCCN(C(=O)Cn2sc3nc(C)cc(C)c3c2=O)C1 (centres undefined),-,-,-,-,41.7,-,-,30.1
O=C(O)c1cnn(-c2nc(-c3ccc(F)cc3)cs2)c1C(F)(F)F,-,-,-,-,32,.,-,-
O=C(c1ccccc1)c1ccccc1N1C(=O)C=CC1=O,-,-,-,-,-,-,.,.
NC(=O)c1cccc2ccccc12,-,-,-,-,32,-,-,-
C[C@H]1CCCCO[C@H](CN(C)Cc2ccc(C(=O)O)cc2)[C@@H](C)CN([C@@H](C)CO)C(=O)c2cc(NS(=O)(=O)c3cn(C)cn3)ccc2O1,-,.,-,-,-,-,.,.
O=C(Cc1ccccc1)NC(Nc1ccccc1)C(Cl)(Cl)Cl (centres undefined),-,-,-,-,-,.,.,.
CCCC1=[N+](CC(=O)c2ccccc2)CCn2cccc21,-,-,-,-,28.8,-,-,-
COc1cc(C(CCN2CCOCC2)c2c(OC)cc(OC)c3c(C)cc(=O)oc23)cc(OC)c1OC (centres undefined),-,-,-,-,-,-,.,.
COc1ccc(OC)c(C2C(C(=O)Nc3nc4ccccc4s3)=C(C)NC3=C2C(=O)CCC3)c1 (centres undefined),-,-,-,-,33,-,-,43
O=C(NCc1ccco1)C(c1ccccc1)N(C(=O)Cc1cccs1)c1cccnc1 (centres undefined),-,-,-,-,29,-,-,-
O=C1NC[C@@H](CCCCN2CCN(CC3CCCCC3)C(=O)C2=O)N(CCC2CCCCC2)C1=O,.,.,-,-,.,.,.,.
c1ccc(-c2noc(CN3CCCC(OCc4ccccn4)C3)n2)cc1 (centres undefined),-,-,-,-,31,-,-,-
Cc1cc2nc(CSc3ccc(Cl)cc3)cc(=O)n2[nH]1,-,-,-,-,29,-,-,-
SMILES,MC4R barr agon,NTR1 agonist,Tb MetRS inh,aDG glyco up,MC4R antagonist,H9c2 TAG inh,cAMP nonselect,MC4R cAMP antag
O=C(OC1CCOC1=O)c1cc(-c2cccs2)nc2ccccc12 (centres undefined),-,-,-,-,35,-,26,38
COc1ccccc1CN(C)C(=O)c1ccc(COc2ccccc2)cc1,-,-,-,-,31,.,-,-
CCOC(=O)C1(C)CCCN(C(=O)Cc2ccc3ccccc3c2)C1 (centres undefined),-,.,-,-,-,-,.,.
O=C(c1ccc([N+](=O)[O-])cc1)N1CCc2ccccc2C1,-,-,-,-,29,.,-,-
CCC[C@@H](CN1CCC[C@H]1CN1C(N)=NC[C@H]1CC(C)C)N1C[C@@H](Cc2ccccc2)N(CCCC2CCCC2)C1=N,-,-,-,-,-,-,.,.
O=C(COC(=O)[C@H](Cc1ccccc1)NC(=O)c1cccs1)NC1CCCCC1,-,-,-,-,37,.,-,-
COc1ccc(-c2oc3c4c2C(=O)OCCOC4CCC3)cc1 (centres undefined),.,.,-,-,.,.,.,.
Cc1ccc(Cl)cc1N1CCN(S(=O)(=O)c2ccc3[nH]c(=O)c(=O)[nH]c3c2)CC1,-,-,-,-,-,-,.,.
COc1cccc(-c2cnc3c(NC(C)=O)cc(-c4ccncc4)cn23)c1,-,.,-,-,-,-,.,.
Cc1cccc(Nc2nc(N)c([N+](=O)[O-])c(N3CC(C)OC(C)C3)n2)c1 (centres undefined),-,-,-,-,-,.,.,.
Cc1ccc(S(=O)(=O)N2CCCCC2)cc1NC(=O)COC(=O)CNC(=O)c1cc(Cl)cc([N+](=O)[O-])c1,-,-,-,-,31.2,.,-,-
Cc1cc(C)c(C)c(S(=O)(=O)N2CCN(c3ncnc4ccccc34)CC2)c1C,-,-,-,-,-,-,.,.
CC(=O)c1sc(NC(=O)c2cccc(N3C(=O)CCC3=O)c2)nc1-c1ccccc1,-,-,-,-,68,-,-,-
COc1ccc(CN2CCN(S(=O)(=O)c3ccc(NC(C)=O)cc3)CC2)c(OC)c1OC,-,-,-,-,31,-,-,-
CCC1(c2ccccc2)NC(=O)N(CC#N)C1=O (centres undefined),-,-,-,-,29,-,-,-
COc1cc(/C=C2\C(=N)N3N=C(C)SC3=NC2=O)cc(Cl)c1OCCOc1ccc(NC(C)=O)cc1,-,-,-,-,30,.,-,-
CCCC(=O)N1CCC1(C)C(=O)Nc1scc(C)c1C#N (centres undefined),-,.,-,-,-,-,.,.
Cc1ccc(C2C(C(=O)c3cc4ccccc4o3)=C(O)C(=O)N2c2cc(C)on2)cc1 (centres undefined),-,-,-,-,32,.,-,-
O=C(NC(Cc1c[nH]c2ccccc12)C(=O)N/N=C/c1ccc(Cl)cc1)c1cccs1 (centres undefined),-,-,-,-,30,-,-,-
CC1(c2nc3ccccc3[nH]2)CCCC2=Nc3ccccc3CN21 (centres undefined),.,.,-,-,.,.,.,.

# High-throughput results deposited in PubChem by several laboratories.
